ChEMBL document CHEMBL5608214, “Novel tetrasubstituted 5-Arylamino pyrazoles able to interfere with angiogenesis and Ca2+ mobilization” (Eur J Med Chem, 2024)
Active and inactive are the calls of the source. The calls are words filed in the database; no cut-off is given here.

Assays:
[1] = tested on: MCF7; test: Antiproliferative activity against human MCF7 cells assessed as cell growth at 10 uM incubated for 48 hrs by MTT assay relative to control; assay type: functional; conditions: read-out: Activity
Summary of the method: (§1)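 Cells in DMEM with 10 % FBS, 2 mM glutamine and pen-strep, 37 °C, 5 % CO₂, plated to reach 80–90 % confluence at endpoint. At 16 h, compounds were added from a 10 mM DMSO stock to 10 μM final. After 48 h, MTT (2 mg/mL in PBS) was added for 4 h, formazan dissolved in DMSO, and OD read at 570 nm. Results are % of solvent control; three runs, six replicates each, mean ± SD.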

[2] = tested on: SK-OV-3; test: Antiproliferative activity against human SK-OV-3 cells assessed as cell growth at 10 uM incubated for 48 hrs by MTT assay relative to control; assay type: functional; conditions: read-out: Activity; summary of the method: as §1
[3] = tested on: MDA-MB-231; test: Antiproliferative activity against human MDA-MB-231 cells assessed as cell growth at 10 uM incubated for 48 hrs by MTT assay relative to control; assay type: functional; conditions: read-out: Activity; summary of the method: as §1
[4] = Antiproliferative activity against human HUVEC cells assessed as cell growth at 10 uM incubated for 48 hrs by MTT assay relative to control; assay type: toxicity, cell-based; conditions: read-out: Activity; summary of the method: as §1
[5] = tested on: SK-MEL-28; test: Antiproliferative activity against human SK-MEL-28 cells assessed as cell growth at 10 uM incubated for 48 hrs by MTT assay relative to control; assay type: functional; conditions: read-out: Activity; summary of the method: as §1
[6] = tested on: SK-BR-3; test: Antiproliferative activity against human SK-BR-3 cells assessed as cell growth at 10 uM incubated for 48 hrs by MTT assay relative to control; assay type: functional; conditions: read-out: Activity; summary of the method: as §1
[7] = tested on: A549; test: Antiproliferative activity against human A549 cells assessed as cell growth at 10 uM incubated for 48 hrs by MTT assay relative to control; assay type: functional; conditions: read-out: Activity; summary of the method: as §1
[8] = Antiproliferative activity against human GM06114 cells assessed as cell growth at 10 uM incubated for 48 hrs by MTT assay relative to control; assay type: toxicity, cell-based; conditions: read-out: Activity; summary of the method: as §1
[9] = tested on: HeLa; test: Antiproliferative activity against human HeLa cells assessed as cell growth at 10 uM incubated for 48 hrs by MTT assay relative to control; assay type: functional; conditions: read-out: Activity; summary of the method: as §1
[10] = tested on: HepG2; test: Antiproliferative activity against human HepG2 cells assessed as cell growth at 10 uM incubated for 48 hrs by MTT assay relative to control; assay type: functional; conditions: read-out: Activity; summary of the method: as §1
[11] = tested on: HUVEC; test: Inhibition of cell invasion in human HUVEC cells assessed as number of cells at 10 uM incubated for 24 hrs by transwell assay; assay type: functional
Summary of the method: (§2)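 Transwell inserts with 8.0 pore size were coated with Matrigel 1:3 in serum-free medium. HUVEC (2 × 10⁴/insert) went in serum-free medium in the upper chamber, with treatments (10 μM) in growth medium below, for 24 h at 37 °C. Filters were fixed in 4 % paraformaldehyde then methanol and stained with 0.5 % crystal violet. Cells on the lower surface were counted in ten random fields at 10×. n = 3.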

[12] = tested on: HUVEC; test: Anti-angiogenetic activity in human HUVEC cells assessed as number of tube branching points at 10 uM incubated for 12 hrs in presence of tumor secretome from human MIA PaCa-2 cell supernatant by microscopy (reference value: 17); assay type: functional
[13] = tested on: HUVEC; test: Anti-angiogenetic activity in human HUVEC cells assessed as reduction in tube branching at 10 uM incubated for 12 hrs by microscopy; assay type: functional, cell-based
Summary of the method: (§3)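 HUVEC seeded at 2 × 10⁴ cells/well onto gelled Matrigel (mixed 1:1 with EGM-2, set 30 min at 37 °C). Cells were exposed to test agents at 10 μM for 12 h with no stimulus; untreated wells served as control. Tube long axis and branching points were counted in 10 random fields per well at 10× (Angiogenesis Analyzer), giving mean tube length per well. Mean of at least three independent experiments.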

[14] = tested on: HUVEC; test: Inhibition of cell invasion in human HUVEC cells at 10 uM incubated for 24 hrs by transwell assay; assay type: functional, cell-based; summary of the method: as §2
[15] = tested on: HUVEC; test: Effect on conformation of actin filament organization in human HUVEC cells at 10 uM treated for 24 hrs by immunofluorescence assay; assay type: functional, cell-based
Summary of the method: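 HUVEC were left untreated or treated 24 h at 10 μM final. Cells were then fixed on coverslips in 4 % paraformaldehyde, permeabilized with 0.2 % Triton X-100 and blocked with 20 % goat serum. F-actin was stained with FITC-phalloidin (5 µg/ml, 2 h, room temperature, dark) and nuclei with Hoechst 33342. Cells were imaged by confocal microscopy.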

[16] = tested on: HUVEC; test: Anti-angiogenetic activity in human HUVEC cells assessed as relative tube length at 10 uM incubated for 12 hrs in presence of tumor secretome from human MIA PaCa-2 cell supernatant by microscopy (reference value: 108); assay type: functional
[17] = Effect on intracellular calcium signaling in human HUVEC cells assessed as inhibition of calcium mobilization by measuring fluorescence intensity at 10 uM incubated for 1 hr by Fluo-4 a.m. cytofluorimetric assay relative to control; assay type: functional; parameters: scale not given: the % may be the effect or the level left
Summary of the method: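 Trypsinized HUVEC at 5 × 10⁵/ml were treated with compounds at 10 μM in PBS for 1 h at room temperature, washed, then loaded with 2.5 μM Fluo-4 AM (0.06 % DMSO final) for 45 min at 37 °C. Fluorescence was read by flow cytometry with a 530/30 filter. Ionomycin served as positive control and EDTA (added 15 min before) as negative control. n = 3, mean ± SD.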

[18] = tested on: HUVEC; test: Inhibition of cell migration in human HUVEC cells at 10 uM incubated for 24 hrs by wound healing assay; assay type: functional, cell-based
Summary of the method: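 Confluent HUVEC monolayers (2 × 10⁵/well, 24 h) were scratched with a p10 tip and treated at 10 μM with mitomycin C 10 μg/ml to block mitosis. Wounds were photographed at 0 and 24 h (4× phase contrast). Migration was taken as the change in distance covered by the wound edges. n = 3 independent experiments, mean ± SD.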

[19] = tested on: HUVEC; test: Anti-angiogenetic activity in human HUVEC cells assessed as reduction in tube length at 10 uM incubated for 12 hrs by microscopy; assay type: functional, cell-based; summary of the method: as §3
[20] = tested on: HUVEC; test: Anti-angiogenetic activity in human HUVEC cells assessed as number of tube branching points at 10 uM incubated for 12 hrs by microscopy; assay type: functional; summary of the method: as §3
[21] = tested on: HUVEC; test: Anti-angiogenetic activity in human HUVEC cells assessed as relative tube length at 10 uM incubated for 12 hrs by microscopy; assay type: functional; summary of the method: as §3

Row | Compound | growth at 10 µM [1] [%] | growth at 10 µM [2] [%] | growth at 10 µM [3] [%] | viability at 48 h, 10 µM [4] [%] | growth at 10 µM [5] [%] | growth at 10 µM [6] [%] | growth at 10 µM [7] [%] | viability at 48 h, 10 µM [8] [%] | growth at 10 µM [9] [%] | growth at 10 µM [10] [%] | Activity [13] | Activity [19] | further results
1 | CCOC(=O)c1c(Nc2ccc(OC)cc2)nn(CC(O)c2ccccc2)c1N (stereo not drawn) | 98 | 102 | 147 | 99 | 134 | 115 | 100 | 70 | 111 | 115 | – | – | –
2 | CCCC(O)Cn1nc(Nc2cccc(Cl)c2)c(C(=O)OCC)c1N (stereo not drawn) | 95 | 118 | 168 | 97 | 122 | 113 | 85 | 82 | 100 | 90 | Active | Active | Activity [11]: 491; Activity [12]: ~8; inhibition [14]: Active; Activity [15]: Active; Activity [16]: 55; Activity [17]: 21%; inhibition [18]: Active
3 | CCOC(=O)c1c(Nc2ccc(Cl)c(Cl)c2)nn(CC(O)c2ccccc2)c1N (stereo not drawn) | 88 | 111 | 144 | 93 | 135 | 111 | 70 | 77 | 74 | 100 | – | – | –
4 | CCCC(O)Cn1nc(Nc2ccc(OC)cc2)c(C(=O)OCC)c1N (stereo not drawn) | 109 | 110 | 143 | 95 | 120 | 106 | 98 | 75 | 111 | 110 | Active | Active | –
5 | CCOC(=O)c1c(Nc2cccc3ccccc23)nn(CC(O)c2ccccc2)c1N (stereo not drawn) | 97 | 116 | 149 | 98 | 141 | 118 | 88 | 81 | 104 | 118 | Active | Active | Activity [20]: <15; Activity [21]: <20
6 | CCCC(O)Cn1nc(Nc2ccc(C)cc2)c(C(=O)OCC)c1N (stereo not drawn) | 111 | 119 | 158 | 96 | 137 | 123 | 92 | 72 | 109 | 119 | Active | Active | Activity [20]: <15; Activity [21]: <20
7 | CCOC(=O)c1c(Nc2cccc(Cl)c2)nn(CC(O)c2ccccc2)c1N (stereo not drawn) | 101 | 100 | 135 | 93 | 144 | 120 | 88 | 65 | 113 | 113 | Active | Active | –
8 | CCCC(O)Cn1nc(Nc2ccc(Cl)c(Cl)c2)c(C(=O)OCC)c1N (stereo not drawn) | 107 | 116 | 176 | 93 | 137 | 127 | 94 | 87 | 119 | 116 | Active | Active | –
